Assay [1] deals with A2780cisR. As to the kind of experiment: Cytotoxicity against human A2780cisR cells assessed as inhibition of cell viability after 72 hrs by MTT assay. In kind it is functional, cell-based. Summed up:
(§1)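 Cells treated across 0.05 to 100 μM and incubated 72 h at 37 °C; IC50 in μM.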
On the technique in general: Tetrazolium assays rely on reduction of a dye to a coloured formazan, in cell work by metabolically active cells.

The test system of assay [2] is C6. The assay can be described thus: Cell cycle arrest in rat C6 cells assessed as proportion of cells at G0/G1 phase at 0.3 uM after 72 hrs by propidium iodide staining based flow cytometry (reference value: 54.94%). It is filed as functional. Background: Flow cytometry measures light scatter and fluorescence of single cells or particles in a stream.
In assay [3] the test system is A2780cisR. The assay can be described thus: Resistance factor, ratio of IC50 for human A2780cisR cells to IC50 for cisplatin-sensitive human A2780 cells. It is filed as functional.
Assay [4] concerns C6. The assay can be described thus: Cytotoxicity against rat C6 cells overexpressing TSPO assessed as inhibition of cell viability after 72 hrs by MTT assay. In kind it is functional, cell-based. As to conditions: C6, 72 h. Summed up: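 Cells exposed to drug over 0.05 to 100 μM at 37 °C for 72 h; IC50 reported.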
The test system of assay [5] is C6. As to the kind of experiment: Cell cycle arrest in rat C6 cells at 10 uM after 24 hrs by propidium iodide staining based flow cytometry. It is filed as functional. The method in brief: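 C6 glioma cells exposed to 10 μM for 24 h, then cell cycle histograms recorded by flow cytometry. Untreated cells served as control.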
Another assay deals with Translocator protein (Rattus norvegicus, UniProt P16257). As to the kind of experiment: Displacement of [3H]PK11195 from TSPO in rat C6 cell membrane after 90 mins by radioligand binding assay. It is filed as cell membranes. Summed up: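 Affinity for TSPO was measured on membrane extracts of C6 glioma cells and reported as Ki (nM).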
Translocator protein, sequence (P16257 whole entry, looked up, the tested form may be a part): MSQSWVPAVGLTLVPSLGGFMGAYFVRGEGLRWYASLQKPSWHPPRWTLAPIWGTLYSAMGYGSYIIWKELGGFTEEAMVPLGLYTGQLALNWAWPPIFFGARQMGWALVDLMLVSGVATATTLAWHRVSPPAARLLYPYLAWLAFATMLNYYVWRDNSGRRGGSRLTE
The test system of assay [6] is C6. The assay can be described thus: Induction of mitochondrial and nuclear structure modification in rat C6 cells assessed as fragmented nuclei and mitochondria at 10 uM after 24 hrs by MitoTracker Red/DAPI staining based fluorescence microscopy. It is filed as functional, cell-based. The method in brief:
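C6 glioma cells exposed at 10 μM for 24 h, then stained with MitoTracker Red for mitochondria and DAPI for nuclei. Morphology assessed with a digital imaging system. Untreated cells served as control.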

The subject of assay [7] is C6. As to the kind of experiment: Antiproliferative activity in rat C6 cells assessed as proportion of cells with depolarized mitochondrial membrane potential at 10 uM after 24 hrs by JC-1 staining based flow cytometry (reference value: 0.21%). In kind it is functional.
The test system of assay [8] is C6. As to the kind of experiment: Cell cycle arrest in rat C6 cells assessed as proportion of cells at S phase at 0.3 uM after 72 hrs by propidium iodide staining based flow cytometry (reference value: 11.15%). It is filed as functional.
For assay [9], the system named is C6. The assay can be described thus: Cell cycle arrest in rat C6 cells assessed as proportion of cells at sub-G1 phase at 0.3 uM after 72 hrs by propidium iodide staining based flow cytometry (reference value: 5.89%). In kind it is functional.
The nature of assay [10]: Induction of double strand breaks in supercoiled pET plasmid DNA (unknown origin) at 10 uM pretreated for 2 hrs by agarose gel electrophoresis in absence of CuCl2. The method in brief:
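Compound at 10 μM, without CuCl2, incubated with pET plasmid DNA. Supercoiled, open circular and linear forms resolved on 1% agarose gel stained with ethidium bromide.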

Assay [11] can be described thus: Induction of single strand breaks in supercoiled pET plasmid DNA (unknown origin) at 0.5 to 10 uM pretreated for 2 hrs by agarose gel electrophoresis in presence of CuCl2 and GSH. Summed up:
(§2)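 Compound preincubated 2 h with CuCl2 (5 equiv) and GSH (50 equiv), then reacted with pET plasmid DNA for 1 h at 37 °C at 0.5, 1, 2 or 10 μM. Forms I, II and III resolved on 1% agarose gel stained with ethidium bromide. Controls were untreated DNA and CuCl2 plus GSH alone.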

The subject of another assay is A2780. The assay can be described thus: Cytotoxicity against cisplatin-sensitive human A2780 cells assessed as inhibition of cell viability after 72 hrs by MTT assay. In kind it is functional, cell-based. The conditions noted are these: A2780, 72 h. The method in brief: as §1
In assay [12] the test system is C6. As to the kind of experiment: Cell cycle arrest in rat C6 cells assessed as proportion of cells at G2/M phase at 0.3 uM after 72 hrs by propidium iodide staining based flow cytometry (reference value: 28.02%). It is filed as functional.
Assay [13] can be described thus: Induction of double strand breaks in supercoiled pET plasmid DNA (unknown origin) at 0.5 to 10 uM pretreated for 2 hrs by agarose gel electrophoresis in presence of CuCl2 and GSH. The method in brief: as §2
Assay [14] in a line: Induction of double strand breaks in supercoiled pET plasmid DNA (unknown origin) at 10 uM pretreated for 2 hrs by agarose gel electrophoresis in presence of CuCl2 and GSH. The method in brief: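 Ligand (0.5, 1, 2 or 10 μM) preincubated 2 h with CuCl2 (5 equiv) and GSH (50 equiv), then reacted with pET plasmid for 1 h at 37 °C. Products separated on 1% agarose gel stained with ethidium bromide and scored as supercoiled (I), open circular (II) and linear (III) forms.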

Active and inactive are the calls of the source. The rule behind the calls is not given here.

For orientation: IC50 means the point on the concentration scale where inhibition reaches its midpoint. One may read the Ki as a measure of affinity in units of concentration, obtained from inhibition or displacement. Low readings indicate tighter binding, high ones weaker binding. As to `CCCN(CCC)C(=O)Cc1c(-c2ccc(Cl)cc2)nc2c(NC(=O)CN(Cc3ccccn3)Cc3ccccn3)cccn12`, the IC50 was determined as 9.21 µM in the assay on A2780cisR [1], 0.27 µM with C6 [4] and 9.02 µM in the assay on A2780. Also, the Activity is reported as 49.07% in the assay with C6 [2]; 2.47% in the assay with C6 [7]; 13.18% in the assay with C6 [8]; 9.06% with C6 [9]; 28.69% in the assay with C6 [12]. The “Ratio IC50” value with A2780cisR [3] amounted to 1.02. Also, the result (with C6 [5]; in assay [10]; in assay [11]) was inactive. The compound also showed a Ki on Translocator protein of 0.239 µM. Besides, the outcome (in the assay on C6 [6]; in assay [13]) was Active.
Regarding `CCCN(CCC)C(=O)Cc1c(-c2ccc(Cl)cc2)nc2c(N)cccn12`, the IC50 in the assay on C6 [4] is 19.7 µM. Affinity at Translocator protein was put at a Ki of 0.0016 µM. For the same compound, in [14], the outcome was inactive.

The record behind these values is ChEMBL document CHEMBL3286234, “Synthesis, Characterization, and in Vitro Evaluation of a New TSPO-Selective Bifunctional Chelate Ligand” (ACS Med Chem Lett, 2014).
